Test results taken from ChEMBL document CHEMBL1143669, “Triterpene acids from Poria cocos and their anti-tumor-promoting effects” (2007).
Activity calls are given as the source filed them. No cut-off for these calls is given here.

Experiments:
[1] = test system: Human gammaherpesvirus 4; test: Inhibition of TPA-induced Epstein-Barr virus early antigen activation in Raji cells at 100 mol ratio/32 pmol TPA relative to control; values are per cent of control
[2] = test system: Raji; test: Cell viability of Raji cells; type: functional, Homo sapiens
Summary of the method: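 Raji cells were exposed to test compound at 32 nmol, a 1000:1 mol ratio to TPA, and cell viability (%) was scored in the EBV-EA activation system.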

[3] = test system: Human gammaherpesvirus 4; test: Effect on TPA-induced Epstein-Barr virus early antigen activation in Raji cells at 500 mol ratio/32 pmol TPA relative to control
[4] = test system: Human gammaherpesvirus 4; test: Effect on TPA-induced Epstein-Barr virus early antigen activation in Raji cells at 1000 mol ratio/32 pmol TPA relative to control
[5] = test system: Human gammaherpesvirus 4; test: Inhibition of TPA-induced Epstein-Barr virus early antigen activation in Raji cells at 10 mol ratio/32 pmol TPA relative to control; values are per cent of control
[6] = test system: Mus musculus; test: Inhibition of DMBA initiated TPA-induced skin tumor promotion in mouse at 85 nmol after 20 weeks by in vivo two-stage carcinogenesis test; type: functional, organism-based

C=C(CCC(C(=O)O)[C@H]1[C@H](O)C[C@@]2(C)[C@]34C=C[C@@]5(OO3)C(C)(C)[C@@H](O)CC[C@]5(C)C4=CC[C@]12C)C(C)C (some centres not stated)
EBV-EA activation (% of control) [1]: 57.8% | Activity [2]: 60% | Activity [3]: 17.4% | Activity [4]: 0% | EBV-EA activation (% of control) [5]: 83.6%

CC(C)=CCCC(C(=O)O)[C@H]1CC[C@@]2(C)C3=CC[C@H]4C(C)(C)[C@@H](O)CC[C@]4(C)C3=CC[C@]12C (some centres not stated)
EBV-EA activation (% of control) [1]: 79.1% | Activity [2]: 70% | Activity [3]: 45.3% | Activity [4]: 9.2% | EBV-EA activation (% of control) [5]: 100%

C=C(CCC(C(=O)O)[C@H]1[C@H](O)[C@H](O)[C@@]2(C)C3=CC[C@H]4C(C)(C)[C@@H](O)CC[C@]4(C)C3=CC[C@]12C)C(C)C (some centres not stated)
EBV-EA activation (% of control) [1]: 70% | Activity [2]: 70% | Activity [3]: 22.5% | Activity [4]: 0% | EBV-EA activation (% of control) [5]: 91%

C=C(CCC(C(=O)O)[C@H]1[C@H](O)C[C@@]2(C)C3=CC[C@H]4C(C)(C)C(=O)CC[C@]4(C)C3=CC[C@]12C)C(C)(C)O (some centres not stated)
EBV-EA activation (% of control) [1]: 65.3% | Activity [2]: 70% | Activity [3]: 39.5% | Activity [4]: 0% | EBV-EA activation (% of control) [5]: 91.7%

C=C(C)[C@@H]1CC=C2C(=CC[C@]3(C)[C@@H](C(CCC=C(C)C)C(=O)O)CC[C@@]23C)[C@@]1(C)CCC(=O)O (some centres not stated) [16-DEOXYPORICOIC ACID B]
Activity [6]: Active | EBV-EA activation (% of control) [1]: 65% | Activity [2]: 70% | Activity [3]: 19.3% | Activity [4]: 0% | EBV-EA activation (% of control) [5]: 90%

C=C(C)[C@@H]1CCC2=C(CC[C@]3(C)[C@@H](C(CCC(=C)C(C)(C)O)C(=O)O)[C@H](O)C[C@@]23C)[C@@]1(C)CCC(=O)O (some centres not stated) [25-HYDROXYPORICOIC ACID H]
EBV-EA activation (% of control) [1]: 57.5% | Activity [2]: 70% | Activity [3]: 16.7% | Activity [4]: 0% | EBV-EA activation (% of control) [5]: 82.8%

CC1=C(/C=C/C(C)=C/C=C/C(C)=C/C=C/C=C(C)/C=C/C=C(C)/C=C/C2=C(C)CCCC2(C)C)C(C)(C)CCC1 [BETA CAROTENE]
EBV-EA activation (% of control) [1]: 82.1% | Activity [2]: 70% | Activity [3]: 34.2% | Activity [4]: 8.6% | EBV-EA activation (% of control) [5]: 100%

C=C(CC[C@@H](C(=O)O)[C@H]1CC[C@@]2(C)C3=CC[C@H]4C(C)(C)[C@@H](O)CC[C@]4(C)C3=CC[C@]12C)C(C)C [DEHYDROEBURICOIC ACID]
EBV-EA activation (% of control) [1]: 74.9% | Activity [2]: 70% | Activity [3]: 45.1% | Activity [4]: 8.7% | EBV-EA activation (% of control) [5]: 100%

C=C(CCC(C(=O)O)[C@H]1CC[C@@]2(C)C3=CC[C@H]4C(C)(C)C(=O)CC[C@]4(C)C3=CC[C@]12C)C(C)C (some centres not stated) [DEHYDROEBURICONIC ACID]
EBV-EA activation (% of control) [1]: 79.5% | Activity [2]: 70% | Activity [3]: 43.9% | Activity [4]: 9.5% | EBV-EA activation (% of control) [5]: 100%

C=C(CCC(C(=O)O)[C@H]1[C@H](O)C[C@@]2(C)C3=CC[C@H]4C(C)(C)[C@@H](OC(C)=O)CC[C@]4(C)C3=CC[C@]12C)C(C)C (some centres not stated) [DEHYDROPACHYMIC ACID]
EBV-EA activation (% of control) [1]: 72.4% | Activity [2]: 70% | Activity [3]: 28.1% | Activity [4]: 0% | EBV-EA activation (% of control) [5]: 95.1%

CC(C)=CCCC(C(=O)O)[C@H]1CC[C@@]2(C)C3=CC[C@H]4C(C)(C)C(=O)CC[C@]4(C)C3=CC[C@]12C (some centres not stated) [DEHYDROTRAMETENONIC ACID]
EBV-EA activation (% of control) [1]: 71% | Activity [2]: 70% | Activity [3]: 30.1% | Activity [4]: 0% | EBV-EA activation (% of control) [5]: 94.2%

C=C(CC[C@@H](C(=O)O)[C@H]1CC[C@@]2(C)C3=C(CC[C@]12C)[C@@]1(C)CC[C@H](O)C(C)(C)[C@@H]1CC3)C(C)C [EBURICOIC ACID]
EBV-EA activation (% of control) [1]: 75.3% | Activity [2]: 70% | Activity [3]: 45.8% | Activity [4]: 9.1% | EBV-EA activation (% of control) [5]: 100%

C=C(CC[C@@H](C(=O)O)[C@H]1[C@H](O)C[C@@]2(C)C3=C(CC[C@]12C)[C@@]1(C)CC[C@H](OC(C)=O)C(C)(C)[C@@H]1CC3)C(C)C [PACHYMIC ACID]
EBV-EA activation (% of control) [1]: 71.6% | Activity [2]: 70% | Activity [3]: 24.7% | Activity [4]: 0% | EBV-EA activation (% of control) [5]: 96.5%

C=C(CC[C@@H](C(=O)O)[C@H]1[C@H](O)C[C@@]2(C)C3=CC[C@@H](C(=C)C)[C@](C)(CCC(=O)OC)C3=CC[C@]12C)C(C)C [PORICOIC ACID AM]
EBV-EA activation (% of control) [1]: 57.8% | Activity [2]: 70% | Activity [3]: 9.6% | Activity [4]: 0% | EBV-EA activation (% of control) [5]: 81.8%

C=C(CCC(C(=O)O)[C@H]1CC[C@@]2(C)C3=CC[C@@H](C(=C)C)[C@](C)(CCC(=O)OC)C3=CC[C@]12C)C(C)C (some centres not stated) [PORICOIC ACID CM]
EBV-EA activation (% of control) [1]: 63.4% | Activity [2]: 70% | Activity [3]: 37.2% | Activity [4]: 0% | EBV-EA activation (% of control) [5]: 87.6%

C=C(CC[C@@H](C(=O)O)[C@H]1CC[C@@]2(C)C3=CC[C@@H](C(=C)C)[C@](C)(CCC(=O)O)C3=CC[C@]12C)C(C)C [PORICOIC ACID C]
Activity [6]: Active | EBV-EA activation (% of control) [1]: 67.2% | Activity [2]: 70% | Activity [3]: 21.1% | Activity [4]: 0% | EBV-EA activation (% of control) [5]: 91.7%

C=C(C)[C@@H]1CC=C2C(=CC[C@]3(C)[C@@H]([C@@H](CCC(=C)C(C)(C)O)C(=O)O)[C@H](O)C[C@@]23C)[C@@]1(C)CCC(=O)OC [PORICOIC ACID DM]
EBV-EA activation (% of control) [1]: 59% | Activity [2]: 70% | Activity [3]: 18.1% | Activity [4]: 0% | EBV-EA activation (% of control) [5]: 86.3%

C=C(C)[C@@H]1CC=C2C(=CC[C@]3(C)[C@@H](C(CCC(=C)C(C)(C)O)C(=O)O)[C@H](O)C[C@@]23C)[C@@]1(C)CCC(=O)O (some centres not stated) [PORICOIC ACID D]
EBV-EA activation (% of control) [1]: 56.1% | Activity [2]: 70% | Activity [3]: 15.3% | Activity [4]: 0% | EBV-EA activation (% of control) [5]: 81.5%
